From ChEMBL document CHEMBL1140297, “Discovery of novel and potent small-molecule inhibitors of NO and cytokine production as antisepsis agents: synthesis and biological activity of alkyl 6-(N-substituted sulfamoyl)cyclohex-1-ene-1-carboxylate” (J Med Chem, 2005)
Activity calls are given as the source filed them. The calls are words filed in the database; no cut-off is given here.

Tests used:
RAW264.7 [1] = assay: Inhibition of LPS-induced nitric oxide production in mouse RAW264.7 cells; format: functional, cell-based
In short: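 RAW264.7 macrophages were plated at 1 × 10⁵ cells/well and cultured overnight. Cells were exposed to 10 ng/mL LPS with graded compound concentrations for 20 h at 37 °C, 5% CO₂, in phenol red-free RPMI1640 containing 1% heat-inactivated FBS. Supernatant nitrite was read fluorometrically with DAN followed by NaOH (ex 355/em 460 nm). IC50 is the concentration halving NO versus control; mean ± SD of two or three experiments.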

RAW264.7 [2] = assay: Inhibition of LPS-induced IL6 production in mouse RAW264.7 cells by ELISA; format: functional, cell-based
In short: (§1)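 RAW264.7 cells (grown in RPMI1640 with 10% heat-inactivated FBS) were seeded at 1 × 10⁵ cells/well and left overnight. They were then stimulated with 10 ng/mL LPS (E. coli O111:B4) plus a range of compound concentrations for 20 h at 37 °C in phenol red-free RPMI1640 with 1% FBS. TNF-α and IL-6 in the supernatant were measured by ELISA.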

RAW264.7 [3] = assay: Inhibition of LPS-induced TNFalpha production in mouse RAW264.7 cells by ELISA; format: functional, cell-based; in short: as §1
Mus musculus [4] = assay: Survival of LPS-challenged BALB/c mouse endotoxin shock model at 3 mg/kg, iv; format: functional, organism-based; design: dose 3 mg/kg
In short: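 Female BALB/c mice (6-week-old, acclimated at least 1 week) were given compound iv in 10% glucuronylglucosyl-β-cyclodextrin 1 h before a lethal LPS challenge (7 mg/kg ip). Survival was recorded for 7 days, with 10 mice per group. Survival was analysed by Tarone's test with a closed step-down method versus vehicle.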

Mus musculus [5] = assay: Survival of LPS-challenged intravenously dosed BALB/c mouse endotoxin shock model; format: functional; conditions: iv
In short: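 Female BALB/c mice (6-week-old, 15-21 g), acclimated at least one week. Compound dissolved in 10% (w/v) glucuronylglucosyl-β-cyclodextrin sodium salt, given iv at 0.3-3 mg/kg 1 h before lethal LPS (E. coli O111:B4, 7 mg/kg ip, in saline). Survival recorded for 7 days; 10 mice per group; Tarone's test with simple closed step-down method vs vehicle; ED50 as minimum effective dose.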

Mus musculus [6] = assay: Suppression of serum TNF-alpha level in LPS-challenged BALB/c mouse endotoxin shock model at 0.1 to 3 mg/kg, iv; format: functional, organism-based
In short: (§2)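 Female BALB/c mice (6-week-old) received compound iv at 0.1–3 mg/kg in 10% glucuronylglucosyl-β-cyclodextrin, 1 h before LPS 7 mg/kg ip. Serum was collected at 1 h for TNF-α, 2 h for IL-6 and 6 h for IL-1β, then assayed by ELISA. n = 8 mice; means ± SE; one-tailed Williams or Shirley-Williams test versus vehicle.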

Mus musculus [7] = assay: Suppression of serum nitric oxide level in LPS-challenged BALB/c mouse endotoxin shock model at 0.1 to 3 mg/kg, iv; format: functional, organism-based
In short: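 Female BALB/c mice were dosed iv at 0.1–3 mg/kg (10% glucuronylglucosyl-β-cyclodextrin vehicle) 1 h before LPS 7 mg/kg ip. Serum was taken at 6 h. Nitrate was reduced to nitrite with Aspergillus nitrate reductase and β-NADPH for 20 min, then read with DAN/HCl and NaOH fluorescence (ex 355/em 460 nm) against a sodium nitrite standard curve. n = 8 mice; means ± SE.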

Mus musculus [8] = assay: Suppression of serum IL6 level in LPS-challenged BALB/c mouse endotoxin shock model at 0.1 to 3 mg/kg, iv; format: functional, organism-based; in short: as §2
Mus musculus [9] = assay: Suppression of serum IL1-beta level in LPS-challenged BALB/c mouse endotoxin shock model at 0.1 to 3 mg/kg, iv; format: functional, organism-based; in short: as §2

Molecule `CCOC(=O)C1=CCCCC1S(=O)(=O)Nc1cccc(F)c1` (stereo unspecified) has an IC50 (RAW264.7 [1]) of 150 nM.
In the case of `CCOC(=O)C1=CCCCC1S(=O)(=O)Nc1ccc(C#N)cc1Cl` (stereo unspecified), the IC50 (RAW264.7 [1]) is reported as 1600 nM.
`CCOC(=O)C1=CCCCC1S(=O)(=O)Nc1ccccc1CC` (stereo unspecified) gave an IC50 (RAW264.7 [1]) of 130 nM.
Molecule `CCOC(=O)C1=CCCC1S(=O)(=O)Nc1ccc(F)cc1Cl` (stereo unspecified) has an IC50 (RAW264.7 [1]) of 110 nM.
For `CCOC(=O)C1=C(S(=O)(=O)Nc2ccccc2)CCCC1`, the IC50 (RAW264.7 [1]) was > 8200 nM.
In the case of `C/C=C(\C(=O)OCC)C(CCC)S(=O)(=O)Nc1ccc(F)cc1Cl` (stereo unspecified), the IC50 (RAW264.7 [1]) is reported as 2600 nM.
Work on `CCOC(=O)C1=CCCCC1S(=O)(=O)Nc1ccccc1F` (stereo unspecified) yielded an IC50 (RAW264.7 [1]) of 75 nM.
`CC(C)OC(=O)C1=CCCCC1S(=O)(=O)Nc1ccc(F)cc1F` (stereo unspecified) showed an IC50 (RAW264.7 [1]) of 110 nM.
In the case of `CCOC(=O)C1=C(S(=O)(=O)Nc2ccc(F)cc2)CCCC1`, the IC50 (RAW264.7 [1]) is reported as 1400 nM.
For `COC(=O)C1=CCCCC1S(=O)(=O)Nc1ccc(F)cc1F` (stereo unspecified), the IC50 (RAW264.7 [1]) was 57 nM.
With `CCOC(=O)c1ccccc1S(=O)(=O)Nc1ccc(F)cc1Cl` the IC50 (RAW264.7 [1]) was > 10000 nM.
In the case of `O=C(OCCO)C1=CCCCC1S(=O)(=O)Nc1ccc(F)cc1F` (stereo unspecified), the IC50 (RAW264.7 [1]) is reported as 330 nM.
For `CCOC(=O)C1=CCCCC1S(=O)(=O)Nc1c(F)cccc1F` (stereo unspecified), the IC50 (RAW264.7 [1]) was 160 nM.
`CCOC(=O)C1=CCCCC1S(=O)(=O)Nc1ccc(Cl)cc1F` (stereo unspecified) showed an IC50 (RAW264.7 [1]) of 160 nM, an IC50 (RAW264.7 [2]) of 170 nM and an IC50 (RAW264.7 [3]) of 230 nM.
For `CCOC(=O)C1=CCCC[C@H]1S(=O)(=O)Nc1ccc(F)cc1Cl` [RESATORVID], the IC50 (RAW264.7 [1]) was 1.8 nM, the Activity (Mus musculus [4]) was “Active” and the ED50 (Mus musculus [5]) was 0.3 mg/kg. The IC50 (RAW264.7 [2]) was 1.3 nM, the Activity (Mus musculus [6]) was “Active” and the Activity (Mus musculus [7]) was “Active”. For the same molecule, the IC50 (RAW264.7 [3]) was 1.9 nM, the Activity (Mus musculus [8]) was “Active” and the Activity (Mus musculus [9]) was “Active”.
In the case of `CCOC(=O)C1=CCCCC1S(=O)(=O)Nc1nncs1` (stereo unspecified), the IC50 (RAW264.7 [1]) is reported as > 10000 nM.
`CCOC(=O)C1=CCCCC1S(=O)(=O)Nc1ccc(C)cc1Cl` (stereo unspecified) was tested, and the IC50 (RAW264.7 [1]) was 41 nM.
Molecule `CCOC(=O)C1=C(S(=O)(=O)Nc2ccc(Cl)cc2F)CCCC1` has an IC50 (RAW264.7 [1]) of 1700 nM.
In the case of `O=C1C2=C(CCCC2)S(=O)(=O)N1c1ccc(F)cc1`, the IC50 (RAW264.7 [1]) is reported as 4100 nM.
Work on `CCOC(=O)C1=CCCCC1S(=O)(=O)Nc1ccc(Cl)cc1Cl` (stereo unspecified) yielded an IC50 (RAW264.7 [1]) of 20 nM.
`CCOC(=O)C1=CCCCC1S(=O)(=O)Nc1ccccc1Cl` (stereo unspecified) gave an IC50 (RAW264.7 [1]) of 12 nM.
With `CCOC(=O)C1=CCCCC1S(=O)(=O)Nc1cc(F)c(F)cc1F` (stereo unspecified) the IC50 (RAW264.7 [1]) was 30 nM.
`CCOC(=O)C1=CCCCC1S(=O)(=O)Nc1ccc(Cl)cc1` (stereo unspecified) showed an IC50 (RAW264.7 [1]) of 400 nM.
`CC(C)COC(=O)C1=CCCCC1S(=O)(=O)Nc1ccc(F)cc1F` (stereo unspecified) gave an IC50 (RAW264.7 [1]) of 49 nM.
`CCOC(=O)C1=CCCCC1S(=O)(=O)N(C)c1ccc(Cl)cc1F` (stereo unspecified) gave an IC50 (RAW264.7 [1]) of 230 nM.
With `CCOC(=O)C1=CCCCC1S(=O)(=O)Nc1ccccc1` (stereo unspecified) the IC50 (RAW264.7 [1]) was 260 nM.
In the case of `CCOC(=O)C1=CCCCC1S(=O)(=O)Nc1ccc(F)cc1F` (stereo unspecified), the IC50 (RAW264.7 [1]) is reported as 16 nM.
`CCOC(=O)C1=CCCCC1S(=O)(=O)Nc1cccc(Cl)c1` (stereo unspecified) was tested, and the IC50 (RAW264.7 [1]) was 66 nM.
`CCOC(=O)C1=CCCC[C@@H]1S(=O)(=O)Nc1ccc(F)cc1Cl` was tested, and the IC50 (RAW264.7 [1]) was 640 nM, the IC50 (RAW264.7 [2]) was 480 nM and the IC50 (RAW264.7 [3]) was 740 nM.
`CCOC(=O)C1=CCCCC1S(=O)(=O)Nc1ccccc1C(=O)OC` (stereo unspecified) was tested, and the IC50 (RAW264.7 [1]) was 1100 nM.
`CCCOC(=O)C1=CCCCC1S(=O)(=O)Nc1ccc(F)cc1F` (stereo unspecified) gave an IC50 (RAW264.7 [1]) of 29 nM.
Work on `CCOC(=O)C1=CCCCCC1S(=O)(=O)Nc1ccc(F)cc1Cl` (stereo unspecified) yielded an IC50 (RAW264.7 [1]) of 240 nM.
With `CCOC(=O)C1=CCCCC1S(=O)(=O)Nc1nccs1` (stereo unspecified) the IC50 (RAW264.7 [1]) was > 10000 nM.
For `CCOC(=O)C1=CCCCC1S(=O)(=O)Nc1cccc(F)c1F` (stereo unspecified), the IC50 (RAW264.7 [1]) was 140 nM.
In the case of `CCOC(=O)C1=CCCCC1S(=O)(=O)Nc1ccc(F)cc1` (stereo unspecified), the IC50 (RAW264.7 [1]) is reported as 110 nM.
In the case of `CCOC(=O)C1=CCCCC1S(=O)(=O)Nc1ccc(F)cc1Cl` (stereo unspecified), the IC50 (RAW264.7 [1]) is reported as 3.2 nM, the IC50 (RAW264.7 [2]) is reported as 2.5 nM and the IC50 (RAW264.7 [3]) is reported as 3.4 nM.
`CCCCOC(=O)C1=CCCCC1S(=O)(=O)Nc1ccc(F)cc1F` (stereo unspecified) gave an IC50 (RAW264.7 [1]) of 140 nM.
